Compounds with a hit are over-represented: about 3.1% of the library has one in this group of screens.
LEDGF integ inh: blocks HIV-1 LEDGF/p75-dependent DNA integration | TR-FRET IN-LEDGF/p75 DNA integration, Eu/Cy5 | inhibition, % at 3.7 µM | 370,000 tested, 0.64% active;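 active means inhibition above the screen-wide mean plus 3 SD, cut at about 13% in these data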;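 further: signal is the Cy5 over europium emission ratio at 671 and 618 nm; 0% = plate median of compound wells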
MBD2 inh: blocks human MBD2 binding to methylated DNA; AID 686964; Q9UBB5; 370,000 tested, 0.31% active; TR-FRET, MBD2 binding to methylated oligonucleotide; inhibition, % at 4.4 µM; in the data active means inhibition above about 13%
Target sequence (Q9UBB5 whole entry, looked up): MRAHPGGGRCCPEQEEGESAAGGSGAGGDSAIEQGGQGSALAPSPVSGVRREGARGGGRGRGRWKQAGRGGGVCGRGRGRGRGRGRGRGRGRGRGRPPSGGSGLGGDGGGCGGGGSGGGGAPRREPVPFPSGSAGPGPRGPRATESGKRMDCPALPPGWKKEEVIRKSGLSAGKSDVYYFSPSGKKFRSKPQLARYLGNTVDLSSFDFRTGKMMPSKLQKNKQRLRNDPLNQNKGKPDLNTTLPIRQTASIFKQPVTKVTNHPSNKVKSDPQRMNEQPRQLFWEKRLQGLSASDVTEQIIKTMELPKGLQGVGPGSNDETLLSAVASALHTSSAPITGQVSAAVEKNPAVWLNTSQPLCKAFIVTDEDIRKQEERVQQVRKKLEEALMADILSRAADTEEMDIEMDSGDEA
CSN inh: blocks human CSN-mediated cullin deneddylation; Q92905; Purified CSN, SCF-Nedd8-OG deneddylation, fluorescence polarization; inhibition, % at 12.5 µM; 360,000 tested, 0.38% active; AID 651999;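 active means pattern-corrected inhibition above about 35%, with an unprinted fluorescence ratio check between 0.5 and 1.5, limit read from the data, passing the limit was not always enough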;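 further: 0% = enzyme with substrate and 100% = substrate without enzyme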
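Material: purified human Csn5 enzyme expressed in HEK293T cells / Medium: Tris buffer pH 7.5, NaCl, DTT, Tween-20, trehalose, ovalbumin / Compound dosing: 12.5 µM single point / Schedule: 90 min incubation of compound, enzyme and substrate at room temperature / Signal: fluorescence polarization of the substrate / Control set: no-enzyme wells high, enzyme-with-substrate wells low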
ATG4B inh: ATG4B (human) cysteine protease inhibition. Q9Y4P1. ATG4B cleavage of LC3-PLA2, NBD-HPC fluorescence, 1 h. inhibition, % at 8.33 µM. 340,000 tested, 0.51% active. AID 504462; in the data active means inhibition above about 40%
UHRF1 MBD2 ctr: human UHRF1 methylated DNA binding inhibitors | UHRF1 binding to methylated oligo, TR-FRET | inhibition, % at 4.4 µM | 370,000 tested, 0.75% active | AID 687016; in the data active means inhibition above about 21%;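 further: UHRF1 SRA domain binding a hemimethylated CpG hairpin DNA probe; 0% = median of test compound wells and 100% = reference inhibitor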
rCAG binder: r(CAG) repeat RNA binding; TO-PRO-1 dye displacement fluorescence; inhibition, % at 3 µM; 370,000 tested, 1.3% active;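 active means inhibition above the plate cutoff, the mean of all test compounds on that plate plus 3 SD, cut at about 35% in these data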;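 further: 0% = DMSO alone and 100% = 100 µM mitoxantrone as full dye displacement; higher means more dye released from RNA so lower well fluorescence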
rCAG bind conf: r(CAG) RNA repeat binding, confirmation. TO-PRO-1 dye displacement fluorescence. inhibition, % at 3 µM. AID 652065. shares compounds with rCAG binder. 4,300 tested, 70% active;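 active means inhibition above a per-plate cutoff, the mean inhibition of sample wells plus 3 SD, cut at about 35% in these data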;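 further: loss of TO-PRO-1 fluorescence as compound displaces dye from 1x1 AA loop RNA; 0% = DMSO only wells and 100% = 100 µM mitoxantrone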
dCAG dye counter: DNA CAG dye complex inhibition counter-screen; inhibition, % at 3 µM; 4,300 tested, 94% active; d(CAG) DNA oligo TO-PRO-1 dye displacement, fluorescence; shares compounds with rCAG binder;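 active means inhibition above its plate's cutoff, the mean test-well inhibition plus 3 SD, cut at about 4.8% in these data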;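 further: 0% = DNA dye mix with DMSO and 100% = 100 µM mitoxantrone; hits displace the dye from DNA and so lower well fluorescence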
dCAG dye DR: disrupts DNA CAG TO-PRO-1 complex in dose response | shares compounds with rCAG binder | DNA CAG/GTC duplex TO-PRO-1 dye displacement fluorescence | IC50, µM | 250 tested, 20% active | AID 686960; in the data active means IC50 below about 10 µM
The depositor's hits bear a star; i = inactive; · = not tested or not shown.

SMILES	LEDGF integ inh	MBD2 inh	CSN inh	ATG4B inh	UHRF1 MBD2 ctr	rCAG binder	rCAG bind conf	dCAG dye counter	others
Cc1ccc(OCc2nn3c(C4CCCCC4)nnc3s2)cc1	-2	9	·	·	2	-1	·	·
CCc1cc(C(=O)O)c(NC(=O)/C=C/c2ccc(OC)cc2)s1	5	-4	3	2	-2	25	·	·
CCNc1ccc(Br)cc(C(=O)/C=C/c2ccc(Cl)cc2Cl)c1=O	3	-8	28	12	-3	45*	48*	21*
CCOC(=O)[C@@]12CN(C(=O)OC(C)(C)C)CC=C1N(Cc1ccc(OC)cc1)C(=O)[C@H]2CC(=O)NCc1cccs1	4	-1	·	·	0	0	·	·
Cc1onc(-c2ccccc2Cl)c1C(=O)Nc1nnc(-c2ccc(F)cc2)s1	-5	0	-4	-3	1	14	·	·
Cc1ccc(N2C(=O)CCC2(C(N)=O)c2ccccc2)cc1 (stereo unspecified)	-2	1	-3	-17	-1	-1	·	·
CC1CN(c2nc3ccccc3nc2SCC(=O)N2CCN(S(=O)(=O)c3ccccc3)CC2)CC(C)O1 (stereo unspecified)	-1	-1	·	·	-3	9	·	·
O=C1C2C(C(=O)N1/N=C/c1cc([N+](=O)[O-])ccc1O)C1C=CC2C12CC2 (stereo unspecified)	1	1	-5	-14	-1	5	·	·
COc1cc2c(cc1OC)[C@](C)(c1ccccc1)C[C@@H]2NCC=C(C)C	0	-5	·	·	-1	1	·	·
CCCCOc1ccc(S(=O)(=O)NC(=O)C2(C)CCN2C(=O)CCc2ccccc2)cc1 (stereo unspecified)	5	2	-6	·	-1	39*	32	7.2*
CCOC(=O)c1c(-c2ccccc2)csc1NC(=O)/C(C#N)=C/c1ccc(O)c(OC)c1	1	-5	125	10	1	45*	87*	60*
Cc1ccc(NC(=O)CN(C)C(=O)c2cccnc2Nc2cccc(C(F)(F)F)c2)cc1	2	-5	4	-11	2	44*	16	5.8*
C=C(C)Cc1c(C)nc(-c2ccccc2)[nH]c1=O	1	1	-1	-2	0	-3	·	·
CCOC(=O)C1=C(C)N=c2s/c(=C\c3ccc(OCC(=O)O)c(OC)c3)c(=O)n2C1c1ccc(OC)cc1 (stereo unspecified)	-2	7	7	14	-5	54*	75*	38*
CCOc1ccc(NC(=O)Nc2nc(SCC)ns2)cc1	-1	1	3	-4	-1	65*	31	18*
Cc1ccc(NC(=O)C2C(=O)N(CCO)C3(C)CC2c2ccccc2O3)cc1 (stereo unspecified)	0	1	1	4	0	-3	·	·
COc1ccc(NC(=O)Nc2nnc(-c3ccncc3)s2)cc1	0	-4	1	-5	-3	42*	18	8.9*
Cc1cc(C)cc(C(=O)OCCN2CCN(C3CN(Cc4cn(Cc5ccccc5F)nn4)S(=O)(=O)C3)CC2)c1 (stereo unspecified)	-1	8	·	·	15	3	·	·
Cc1cc(C(F)(F)F)n(-c2nc(C(=O)NNS(=O)(=O)c3ccccc3[N+](=O)[O-])cs2)n1	-3	0	-4	-9	-3	45*	27	8.6*
CCCSc1nnc(NC(=O)c2sc3nc(-c4cccs4)ccc3c2N)s1	12	1	9	9	1	36*	68*	33*
COC(=O)c1c(NC(=O)/C=C/C(=O)O)sc(C)c1-c1ccc(C)c(C)c1	5	0	-7	-7	1	37*	36*	9.1*
CC(COc1cccc(F)c1)CN1CCC(C(O)(c2ccccc2)c2ccccc2)CC1 (stereo unspecified)	4	3	·	·	4	1	·	·
O=S(=O)(c1ccc(F)cc1)N1CCC(c2nc3ccccc3o2)CC1	4	2	·	·	0	1	·	·
O=C(Nc1ccc(S(=O)(=O)O)cc1)c1ccc2c(c1)S(=O)(=O)c1ccccc1C2=O	0	3	0	-3	-1	40*	17	2
CCn1c(C)nc2cc(C(=O)N/N=C/c3cccc(OC)c3O)ccc21	-9	-5	-4	-14	-5	5	·	·
SMILES	LEDGF integ inh	MBD2 inh	CSN inh	ATG4B inh	UHRF1 MBD2 ctr	rCAG binder	rCAG bind conf	dCAG dye counter	others
Cc1cc(C(=O)O)ccc1-n1c(C)cc(C=C2C(=O)c3ccccc3C2=O)c1C	4	1	-2	22	-2	43*	41*	11*
CCOC(=O)C1=C(C)N=c2s/c(=C3/C(=O)Nc4ccccc43)c(=O)n2C1c1ccc(C)cc1 (stereo unspecified)	-5	2	1	-23	-6	43*	53*	22*	dCAG dye DR=i
O=C(NCc1ccccc1)C1CCN(c2nc(-c3ccc(Br)cc3)cs2)CC1	-2	-3	·	·	1	·	·	·
COC(=O)[C@]12C[C@H](CC(=O)NCC3CCCCC3)C(=O)N(Cc3ccco3)C1=C[C@H](C1CCCC1)O[C@@H]2C	2	1	·	·	1	3	·	·
O=C1/C(=C/c2ccncc2)SC(=S)N1C1CCCCC1	-1	-5	5	-1	-3	1	·	·
Cc1nn(Cc2ccccc2Cl)c(C)c1NC(=O)c1noc2c1CCCCC2	-1	7	-3	-4	5	-5	·	·
COC(=O)c1sc(-c2ccc(Cl)cc2)cc1NC(=O)COCC(=O)O	-1	0	1	5	-6	46*	52*	12*	dCAG dye DR=i
COc1cc(CN2c3ccccc3C(=O)CS2(=O)=O)cc(OC)c1	0	-7	-1	-4	-3	47*	15	8.5*

Screening results: PubChem BioAssay, several laboratories
